In this data set the test system is MS2 coat protein. The data set can be described thus: apparent Kd, MS2 coat protein; higher = weaker binding; RNA-MaP array; FMN 200 µM where present. The essentials:
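On Illumina sequencing-chip clusters, designs were transcribed by stalled E. coli RNA polymerase and titrated with SNAP-549-labelled MS2 coat protein (0.7 or 1.5 nM, doubling to 3 µM), without and then with constant ligand, in 100 mM Tris-HCl pH 7.5, 80 mM KCl, 4 mM MgCl2, BSA, DTT, yeast tRNA and Tween-20. Apparent Kd is the median of filtered per-cluster curve fits to green signal normalised to red-channel RNA signal and control-cluster median Fmax.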

Setting [1] is: designed as: OFF switch for flavin mononucleotide, no ligand.
The mark [2] stands for this setting: ligand present: flavin mononucleotide, designed as: OFF switch for flavin mononucleotide.
The mark [3] stands for this setting: designed as: ON switch for flavin mononucleotide, no ligand.
Where [4] appears, read: ligand present: flavin mononucleotide, designed as: ON switch for flavin mononucleotide.

With “UUUUACAUAGGAUAUAGUUUCUUUUACAUGAGGAUCACCCAUGUUUCUCUUCUCUCUCUUCUAGAAGGAUGUUUCU”, the “apparent Kd” value under setting [1] came out at 34.8 nM and the “apparent Kd” value under setting [2] turned out to be 31.4 nM.
For the sequence “AGAACGUCAGGAUAUCCAACAACAAGUAAAUAGAGAAGAAGGGAGAAGGGACAUGAGGAUCACCCAUGUAAGAA”, the “apparent Kd” value under setting [1] came to 51.4 nM and the “apparent Kd” value under setting [2] turned out to be 45.9 nM.
Consider “GCAACGCCUGACAUGAGGAUCACCCAUGUUAGAUUGUUAUGUCAGGAUAUUGUCGCUAAAGGUGAUGAGAAGGGAUAUGUUGCU”, for which the “apparent Kd” value under setting [3] is 1180 nM and the “apparent Kd” value under setting [4] turned out to be 71 nM.
With “CCUGCACAUGAGGAUCACCCAUGUUAGGAUAUAUUUGACCGUGGAAUUACCAUUGGAAGUAGAAGGAACAUGUA”, the “apparent Kd” value is, setting by setting: under setting [1], 16.1 nM; under setting [2], 18 nM.
In the case of “CUUUUAUAAUAGAAGGUUGACUUUAAGUGGAUCACCCAUGUGUAGGUACAAAGGAUAUGUAGUUACAUGAGGAUCACCCAUGUU”, the “apparent Kd” value by setting is: under setting [3], 306 nM; under setting [4], 201 nM.
As to “UUUAUUUAGGCAGGAUAUACAUGUAUAUAUAUUUUUUUAUAUAUUAUUACAUGAGGAUCACCCAUGUAGAAGGGCCUUAUUAUA”, the “apparent Kd” value reads like this: under setting [1], 75.6 nM; under setting [2], 89.1 nM.
On to “CCGUCACAUGAGGAUCACCCAUGUCAGGAUAUCUAUCAUAGCAUCGAAAGAUGCGGGUAGAGAAGGGACUAUCC”, for which the “apparent Kd” value under setting [2] turned out to be 22.6 nM.
With “ACCAUUUACUAGUUUUCUAUACAUGAGGAUCACCCAUGUUUUUAGGAUAUCAGCGUGAAACACGCUGAGAAGGAAGAACAAUCG”, the “apparent Kd” value is, setting by setting: under setting [1], 19.1 nM; under setting [2], 24.6 nM.
Turning to “GCGUCAGAAUUAAUUGUGACAUACAGAAGGCAAAAGUUAAGAUCAGACAUGAGGAUCACCCAUGUUGAGGAUAUGUAGAGAAUC”, the “apparent Kd” value by setting is: under setting [1], 10.4 nM; under setting [2], 8.72 nM.
As to “GGACAUGAGGAUCACCCAUGUCGAACAUGAGGAUCACCCAUGUAGGAUAUGCUACUCAAAGAGUAGCAGAAGGACAUGUGCCUU”, the “apparent Kd” value under setting [1] was 53.7 nM and the “apparent Kd” value under setting [2] worked out at 51.2 nM.
For “GUCAGCUCGUGAGGAUAUACAACACUGCUUCGGCAGUGUACUAAGAUCACAUGAGGAUCACCCAUGUAGAAGGCACGAGCUGAU”, in that order: 14.6 nM and 246 nM.
The corresponding values for “UCGCUGCGAGGAUAUACAUGAGGAUCACCCAUGUACGGGUCCGGGUCUAAGUUGAUAAGUAGAAGGCGCAGUGA” are 125 nM and 112 nM.
As to “ACUAGGCGAGGAUAUACAUGCUUAACACAGCGAAAGCUGUGACAUGAGGAUCACCCAUGUAGAAGGCGCAAAUA”, the “apparent Kd” value amounted to 54.1 nM under setting [1] and 365 nM under setting [2].
As for “GGUACGUCCACAGGAUAUGCGAAACAAGAAACCGCAGAAGGGUGAGGCGUCAGGACCCUGGACAUGAGGAUCACCCAUGUGCGU”, the “apparent Kd” value by setting is: under setting [3], 113 nM; under setting [4], 15.4 nM.
“UGAGGACAUGAGGAUCACCCAUGUAAGGAUAUGCGGAGAGUUUGGAGAGGUUGAGGAGGCAGAAGGUACGGGAU”: the “apparent Kd” value by setting is: under setting [1], 155 nM; under setting [2], 79.1 nM.
With “CUGACAGCGCAGAAGGGAGAUCCUACAUGAGGAUCACCCAUGUGGGCUCUCAGGAUAUGCACGUGUAUGCUGAAAGUAGCAUUG”, the “apparent Kd” value turned out to be 17.2 nM under setting [3] and 7.17 nM under setting [4].
Take “UAUAACAUGAGGAUCACCCAUGUGGUCGUCGUGGCCCUGUGACAGGAUAUCGGAGUUGGAGCAUACGAGAAGGGUUACGCGGCC”: the “apparent Kd” value is, setting by setting: under setting [1], 10.5 nM; under setting [2], 12.4 nM.
Turning to “ACUGGUCGAGGAUAUGCAAUCGUGCUUCGGCACGUAAGGUCACAUGAGGAUCACCCAUGUAGAAGGCGACCAGU”, the “apparent Kd” value is, setting by setting: under setting [1], 17.2 nM; under setting [2], 36.4 nM.
Turning to “UUUUAGAGAGGAUAUACAUUUUUUUAUUUAUUUAUAAUAUUACAUGAGGAUCACCCAUGUAGAAGGCUCAUUUU”, the “apparent Kd” value runs as follows: under setting [1], 28.8 nM; under setting [2], 22 nM.
For “AACAGUACAGGAUAUACAUGAGGAUCACCCAUGUGAAGAAUAAGUGGAGUACCACAAAGUAGAAGGGUACUGGA”, in that order: 26.7 nM and 132 nM.
As for “GACGGUGAUGUAGGAUAUACGCUGGAUAACAGCGUAGAAGGACAUGAGGAUCACCCAUGUAAAGUGUCUCUAAAUAACACCGUC”, the “apparent Kd” value is, setting by setting: under setting [1], 20.7 nM; under setting [2], 47.5 nM.
“AGGAACAUGAGGAUCACCCAUGUUAGAGACCUCAUGCGAUGUAGAAGGAUAAUCCGAGAAGAGGUAUAGGAUAUACAUGAGAAA”: the “apparent Kd” value is 208 nM under setting [1] and 171 nM under setting [2].
“GAGGUAUUCGUAGGAUAUCCGUCGCCACCGUGUGGAGAAGGACGAACAUGAGGAUCACCCAUGUAUCAUGGUGUGGACGCUGUC”: the “apparent Kd” value under setting [1] came out at 61.8 nM and the “apparent Kd” value under setting [2] came to 61.7 nM.
As for “ACUACGAUAGCGAUAUGAUCGAGAGAUCAUGUCGCUAAAUUUAGAAGGACAUGAGGAUCACCCAUGUAGGAUAUGGGUCGUAGA”, the “apparent Kd” value under setting [3] was 28 nM and the “apparent Kd” value under setting [4] was 9.62 nM.
As to “AACUAUGUAUUUAUAGUGUCUGACAGAAGGCAAUAGGUUGUGACCGACAUGAGGAUCACCCAUGUUGAGGAUAUGUCUAGCUAC”, the “apparent Kd” value came to 40.4 nM under setting [1] and 264 nM under setting [2].
As for “GGUAUCUCCAGUGAGGAUAUGCGGCGUAGAACAUGAGGAUCACCCAUGUCCUUCGAAUGGGUUACGCAGAAGGCACUACGGUACC”, the “apparent Kd” value runs as follows: under setting [3], 36.6 nM; under setting [4], 16.6 nM.
As for “GUCAGCUCGUGAGGAUAUACAUGUGCUGGAUACAGCACUAUUAUGUUCACAUGAGGAUCACCCAUGUAGAAGGCACGAGCUGAU”, the “apparent Kd” value reads like this: under setting [1], 16.2 nM; under setting [2], 21.7 nM.
As to “ACUCGAUUUUUGGGUAUACUAUAUGAGGAUAUCAUACAUCUAUACAUGAGGAUCACCCAUGUGACUGAGAAGGCAUAUAUAAUA”, the “apparent Kd” value worked out at 18.8 nM under setting [3] and 9.15 nM under setting [4].
Regarding “GCAAACAUGAGGAUCACCCAUGUCGGCUAUAAGUCCGCUCACAGAAGGGAUACGCCGGCAGGUGAUCAGGAUAUGUGGGCGCGC”, the “apparent Kd” value reads like this: under setting [3], 239 nM; under setting [4], 16.5 nM.
“GCCAGUUAUGUAGGAUAUGCGCAGCGAGCCUGAGCAGAAGGACAUGAGGAUCACCCAUGUGUUGCGGUUUGAGUACUAAUCGCU”: the “apparent Kd” value is, setting by setting: under setting [1], 24.3 nM; under setting [2], 134 nM.
Consider “GUAUUAAAGAUCCAUUUAUUCAACAUGAGGAUCACCCAUGUGCAGGAUAUCGUGUGUUUUAUAUUCGAGAAGGGCAAAUUCAUU”, for which the “apparent Kd” value runs as follows: under setting [1], 44.6 nM; under setting [2], 104 nM.
The corresponding values for “GGGCUGUCAGGAUAUACAUGAGGAUCACCCAUGUCGAGCUGUGAUAGGGCAAGAGUAGGUAGAAGGGACGAGAG” are 34.7 nM and 36.1 nM.
Regarding “GUUUACCGAGGAUAUACAUGAGGAUCACCCAUGUUCCUAAUAAACAUCGGUUCAGCGUGUAGAAGGCGGACCUA”, the “apparent Kd” value under setting [1] is 22.5 nM and the “apparent Kd” value under setting [2] came out at 53.9 nM.
As to “CGUGCAUAUGUAGGAUAUGGUUAUCUAUGUCUAGUUACUAGACAUAGAUAACCAGAAGGACAUGAGGAUCACCCAUGUAGCACG”, the “apparent Kd” value reads like this: under setting [1], 9.7 nM; under setting [2], 17.4 nM.
The corresponding values for “CGGCUCUCAGGAUAUACCUUGGGUGGCCAACUGUUUCGUUUACAUGAGGAUCACCCAUGUAGAAGGGAGGGCAA” are 53.8 nM and 33 nM.
For the sequence “AAUUUACAGGGAGGAUAUACAUGAGGAUCACCCAUGUCAUCAUAUGAUAUUUCUUUUGUAUGAGUGUAGAAGGCCCAACUACCA”, the “apparent Kd” value by setting is: under setting [1], 18.2 nM; under setting [2], 18.3 nM.
Regarding “CGCUCAAUAGAGAAGGAAAGAAUCAGAAGGCGUUACAUGAGGAUCACCCAUGUUUUGUAUAGUAACGAGGAUAUGAUAUGAGCG”, the “apparent Kd” value is, setting by setting: under setting [1], 18.9 nM; under setting [2], 15.3 nM.
“UUUAAGCUCACAUGAGGAUCACCCAUGUCCGUUCGCCCGGACAGAAGGCACCCAUGACAAUGCGGUGAGGAUAUGUCAGCAAGG”: the “apparent Kd” value is, setting by setting: under setting [3], 120 nM; under setting [4], 13.1 nM.
As for “AAUCGGGAGCAGAAGGCAUGUCAUAAGACAUGAGGAUCACCCAUGUAGUUAAGGCGAAAGCCGCAUGAGGAUAUGCUCCCGUAA”, the “apparent Kd” value was determined as 71.2 nM under setting [3] and 6.27 nM under setting [4].
“GGUGCAUAUGAGAAGGCGAUCAUGAAACAUGAUCGAGGAUAUCAUGUAAACAUGAGGAUCACCCAUGUAUGGGAAAAGUGCAUC”: the “apparent Kd” value turned out to be 85.4 nM under setting [3] and 10.7 nM under setting [4].
For “ACAUGAGGAUCACCCAUGUUCACAUAGGAUAUUGAUUAUAUUGGUUUUUGAAUAGUAAUUAACCUCAAGAAGGAUGCCUGAUCU”, the “apparent Kd” value reads like this: under setting [3], 11.6 nM; under setting [4], 9.34 nM.
As to “GGUACCAUCACAGGAUAUGCUUUUCUUUGGGAAGCAGAAGGGUGUAACAUGAGGAUCACCCAUGUGGUACCAGGGCGUGAGCCC”, the “apparent Kd” value reads like this: under setting [3], 170 nM; under setting [4], 14.8 nM.
Consider “UUGGACGUCGUAGGAUAUGUAGGAUAUUCCUACAUGAGGAUCACCCAUGUUGACAUGGAAGAAGGACAGAAGGACCAUGUCCAU”, for which the “apparent Kd” value is 451 nM under setting [3] and 14.8 nM under setting [4].
Consider “UUUAAACAGUCAGGAUAUGUAACGCACAACGGCGCAGAAGGGACAUGAGGAUCACCCAUGUUAUGGUUCUGGUACUAUGACGUU”, for which the “apparent Kd” value came out at 18.4 nM under setting [1] and 22.9 nM under setting [2].
With “AACUGACAUGAGGAUCACCCAUGUCAGGAUAUGAUUUGACGAAAUAAAACACGUCAUAUCAGAAGGGACAUGGA”, the “apparent Kd” value is, setting by setting: under setting [1], 26.5 nM; under setting [2], 48.6 nM.
For the sequence “GCAAAGCCUGACAUGAGGAUCACCCAUGUUAGAUUGUUAUGUCAGGAUAUUGUCUAGAAACUAGACAAGAAGGGAUGCUUUGCC”, the “apparent Kd” value by setting is: under setting [3], 734 nM; under setting [4], 51.3 nM.
“CUAUUGAUAACAGGAUAUAUGAGUCCUACAUGAGGAUCACCCAUGUAGGUGAUCAGCCGUGAUUAGUAGAAGGGUUAUCAAUAG”: the “apparent Kd” value by setting is: under setting [3], 12.7 nM; under setting [4], 6.63 nM.
Take “UGAAAUCAUGUAGGAUAUGCAUGGCGAAGCUACGCAGAAGGACAUGAGGAUCACCCAUGUUAUAGCUACCAAGUUAGGUGGCAA”: the “apparent Kd” value is, setting by setting: under setting [1], 155 nM; under setting [2], 138 nM.

Source of the values: the EternaBench riboswitch data.
